Data as given in ChEMBL document CHEMBL3621120, “Discovery of ((4-(5-(Cyclopropylcarbamoyl)-2-methylphenylamino)-5-methylpyrrolo[1,2-f][1,2,4]triazine-6-carbonyl)(propyl)carbamoyloxy)methyl-2-(4-(phosphonooxy)phenyl)acetate (BMS-751324), a Clinical Prodrug of p38α MAP Kinase Inhibitor” (J Med Chem, 2015).
In brackets after ≈: the same amount, converted by molar mass.

What was measured:
[1] = Chemical stability of the compound in acidic pH solution; assay type: physicochemical
[2] = Chemical stability of the compound in neutral pH solution; assay type: physicochemical
[3] = Stability in pH 1 solution assessed as half-life at 37 degC; assay type: physicochemical
[4] = Stability in pH 3.1 solution assessed as half-life at 37 degC; assay type: physicochemical
[5] = Stability in pH 7.4 solution assessed as half-life at 37 degC; assay type: physicochemical
[6] = target: T1, Liver carboxylesterase (Sus scrofa, UniProt Q29550); assay: Stability assessed as porcine liver esterase-mediated drug degradation by measuring compound remaining level in pH 7.4 potassium phosphate buffer at 10 uM incubated for 0.25 hrs by LC/MS/MS; assay type: ADME, tissue-based; conditions: pig, read-out: Stability
T1 sequence (Q29550 whole entry): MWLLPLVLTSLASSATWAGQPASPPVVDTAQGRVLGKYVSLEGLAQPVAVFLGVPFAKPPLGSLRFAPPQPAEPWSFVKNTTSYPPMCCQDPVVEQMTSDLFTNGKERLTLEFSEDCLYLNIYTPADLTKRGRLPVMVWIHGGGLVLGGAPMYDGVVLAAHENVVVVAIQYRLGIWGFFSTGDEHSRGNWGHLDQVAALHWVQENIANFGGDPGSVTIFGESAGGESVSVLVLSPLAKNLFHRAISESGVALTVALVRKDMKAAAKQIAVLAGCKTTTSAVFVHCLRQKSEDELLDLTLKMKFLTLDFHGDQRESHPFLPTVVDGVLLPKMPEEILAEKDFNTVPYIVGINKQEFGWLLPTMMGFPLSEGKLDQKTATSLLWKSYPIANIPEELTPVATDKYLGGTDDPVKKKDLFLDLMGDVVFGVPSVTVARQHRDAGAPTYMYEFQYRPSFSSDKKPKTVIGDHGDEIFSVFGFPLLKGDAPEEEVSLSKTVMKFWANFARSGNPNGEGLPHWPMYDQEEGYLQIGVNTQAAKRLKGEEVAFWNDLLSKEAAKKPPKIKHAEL
How it was run: (§1)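 Porcine liver esterase with substrate at 10 µM in 89 mM potassium phosphate pH 7.4, 37 °C. Reaction started by adding compound. Aliquots taken at 0, 15, 30 and 60 min and quenched with acetonitrile. After centrifugation at 4 °C, percent remaining quantified by LC/MS/MS.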

[7] = Chemical stability of the compound in pH 7.4 potassium phosphate buffer at 10 uM incubated for 1 hr by LC/MS/MS method; assay type: physicochemical; conditions: read-out: Stability
How it was run: (§2)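 Compound at 10 µM in 89 mM potassium phosphate buffer, pH 7.4, 37 °C, incubated with or without porcine liver esterase; started by compound addition, aliquots at 0, 15, 30, 60 min, acetonitrile added, centrifuged at 4 °C, remaining compound measured by LC/MS/MS.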

[8] = target: T1, Liver carboxylesterase; assay: Stability assessed as porcine liver esterase-mediated drug degradation by measuring compound remaining level in pH 7.4 potassium phosphate buffer at 10 uM incubated for 0.5 hrs by LC/MS/MS; assay type: ADME, tissue-based; conditions: pig, read-out: Stability; how it was run: as §1
[9] = Chemical stability of the compound in pH 7.4 potassium phosphate buffer at 10 uM incubated for 0.25 hrs by LC/MS/MS method; assay type: physicochemical; conditions: read-out: Stability; how it was run: as §2
[10] = target: T1, Liver carboxylesterase; assay: Stability assessed as porcine liver esterase-mediated drug degradation by measuring compound remaining level in pH 7.4 potassium phosphate buffer at 10 uM incubated for 1 hr by LC/MS/MS; assay type: ADME, tissue-based; conditions: pig, read-out: Stability; how it was run: as §1
[11] = Chemical stability of the compound in pH 7.4 potassium phosphate buffer at 10 uM incubated for 0.5 hrs by LC/MS/MS method; assay type: physicochemical; conditions: read-out: Stability; how it was run: as §2
[12] = test system: Caco-2; assay: Drug level in apical side of human Caco2 cells incubated at 37 degC for 2 hrs; assay type: ADME, cell-based; conditions: caco-2, 2 h
How it was run: (§3)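 Compounds loaded on apical side of Caco-2 monolayers and incubated at 37 °C for 2 h; prodrug, intermediate and parent measured on apical and basal sides.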

[13] = Chemical Stability of the compound in pH 1 solution; assay type: physicochemical; conditions: buffer
[14] = Bioavailability in Sprague-Dawley rat at 10 mg/kg, po after 24 hrs by LC/MS/MS method; assay type: ADME, organism-based; conditions: in vivo
[15] = AUC (0 to 24 hrs) in Lewis rat adjuvant arthritis model at 1 mg/kg, po bid beginning on day 11 post adjuvant challenge; assay type: ADME, organism-based; design: dose 1 mg/kg, time < 24 hr, route oral; conditions: in vivo
[16] = AUC in cynomolgus monkey at 10 mg/kg, po after 24 hrs by LC/MS/MS method; assay type: ADME, organism-based, Macaca fascicularis; design: dose 10 mg/kg, time < 24 hr, route oral; conditions: in vivo
[17] = Cmax in Sprague-Dawley rat at 100 mg/kg, po after 24 hrs by LC/MS/MS method; assay type: ADME, organism-based; design: dose 100 mg/kg, route oral; conditions: in vivo
[18] = test system: Rattus norvegicus; assay: Inhibition of paw swelling in Lewis rat adjuvant arthritis model assessed as reduction in hind paw volume at 3 mg/kg, po bid beginning on day 11 post adjuvant challenge by volume displacement plethysmometry method relative to control; assay type: functional; conditions: 264 h
How it was run: (§4)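 Male Lewis rats given complete Freund's adjuvant on day 1; from day 11 compounds dosed orally BID in 0.5 mL vehicle (prodrug as aqueous suspension in 0.75% Methocel, 0.1% Tween 80; parent in PEG 300). Paw volume measured 3 times per week for rest of study; paw swelling inhibition reported.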

[19] = Solubility in pH 6.5 solution; conditions: buffer
[20] = Cmax in Sprague-Dawley rat at 1 mg/kg, po after 24 hrs by LC/MS/MS method; assay type: ADME, organism-based; design: dose 1 mg/kg, route oral; conditions: in vivo
[21] = Cmax in cynomolgus monkey at 10 mg/kg, po after 24 hrs by LC/MS/MS method; assay type: ADME, organism-based, Macaca fascicularis; design: dose 10 mg/kg, route oral; conditions: in vivo
[22] = AUC in Sprague-Dawley rat at 100 mg/kg, po after 24 hrs by LC/MS/MS method; assay type: ADME, organism-based; design: time < 24 hr, dose 100 mg/kg, route oral; conditions: in vivo
[23] = test system: Caco-2; assay: Drug level in basal side of human Caco2 cells assessed as BMS-582949 level incubated at 37 degC for 2 hrs; assay type: ADME, cell-based; conditions: caco-2, 2 h; how it was run: as §3
[24] = test system: Rattus norvegicus; assay: Bioavailability in Sprague-Dawley rat at 100 mg/kg, po after 24 hrs by LC/MS/MS method; assay type: ADME, organism-based; conditions: in vivo
[25] = AUC in Sprague-Dawley rat at 1 mg/kg, po after 24 hrs by LC/MS/MS method; assay type: ADME, organism-based; design: time < 24 hr, dose 1 mg/kg, route oral; conditions: in vivo
[26] = Bioavailability in cynomolgus monkey at 10 mg/kg, po after 24 hrs by LC/MS/MS method; assay type: ADME, organism-based, Macaca fascicularis; conditions: in vivo
[27] = Bioavailability in Sprague-Dawley rat at 1 mg/kg, po after 24 hrs by LC/MS/MS method; assay type: ADME, organism-based; conditions: in vivo
[28] = Cmax in Sprague-Dawley rat at 10 mg/kg, po after 24 hrs by LC/MS/MS method; assay type: ADME, organism-based; design: dose 10 mg/kg, route oral; conditions: in vivo
[29] = test system: Rattus norvegicus; assay: Inhibition of LPS-induced TNFalpha level in Lewis rat at 0.03 to 10 mg/kg, po dosed 1 hr before LPS challenge and measured 90 mins post LPS challenge by ELISA method; assay type: functional
How it was run: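 Male Lewis rats (200-250 g) dosed orally 1 h before IP injection of 10ug E. coli O111:B4 LPS in 1.0 mL sterile saline; prodrug as suspension in 0.75% Methocel, 0.1% Tween 80, parent in PEG 300, controls given vehicle. Blood taken 90 min after LPS; serum TNF measured by ELISA; ED50 expressed as parent equivalent.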

[30] = AUC in Sprague-Dawley rat at 10 mg/kg, po after 24 hrs by LC/MS/MS method; assay type: ADME, organism-based; design: time < 24 hr, dose 10 mg/kg, route oral; conditions: in vivo
[31] = Solubility in pH 1.2 solution; conditions: buffer
[32] = test system: Rattus norvegicus; assay: Inhibition of paw swelling in Lewis rat adjuvant arthritis model assessed as reduction in hind paw volume at 1 mg/kg, po bid beginning on day 11 post adjuvant challenge by volume displacement plethysmometry method relative to control; assay type: functional; conditions: 264 h; how it was run: as §4
[33] = test system: Caco-2; assay: Drug level in apical side of human Caco2 cells assessed as BMS-582949 level incubated at 37 degC for 2 hrs; assay type: ADME, cell-based; conditions: caco-2, 2 h; how it was run: as §3
[34] = AUC (0 to 24 hrs) in Lewis rat adjuvant arthritis model at 3 mg/kg, po bid beginning on day 11 post adjuvant challenge; assay type: ADME, organism-based; design: dose 3 mg/kg, time < 24 hr, route oral; conditions: in vivo

SMILES: CCCN(C(=O)OCOC(=O)/C=C/C(=O)O)C(=O)c1cn2ncnc(Nc3cc(C(=O)NC4CC4)ccc3C)c2c1C
- Stability [1]: Stable
- Stability [2]: Stable

SMILES: CCCNC(=O)c1cn2ncnc(N(COP(=O)([O-])O)c3cc(C(=O)NC4CC4)ccc3C)c2c1C.[Na+]
- half-life [3]: < 0.25 h
- half-life [4]: < 0.25 h
- half-life [5]: 20 h

SMILES: CCCN(C(=O)OCOC(=O)Cc1ccc(O)cc1)C(=O)c1cn2ncnc(Nc3cc(C(=O)NC4CC4)ccc3C)c2c1C
- remaining at 0.25 h, 10 µM [6]: 8.2%
- remaining at 1 h, 10 µM [7]: 75%
- remaining at 0.5 h, 10 µM [8]: 6.9%
- remaining at 0.25 h, 10 µM [9]: 100%
- remaining at 1 h, 10 µM [10]: 5.8%
- remaining at 0.5 h, 10 µM [11]: 93%
- Drug uptake [12]: Active

SMILES: CCCN(C(=O)OCOP(=O)(O)O)C(=O)c1cn2ncnc(Nc3cc(C(=O)NC4CC4)ccc3C)c2c1C
- Stability [13]: Stable
- Stability [2]: Unstable

SMILES: CCCNC(=O)c1cn2ncnc(Nc3cc(C(=O)N(COP(=O)(O)O)C4CC4)ccc3C)c2c1C.CCN(C(C)C)C(C)C
- half-life [3]: < 0.25 h
- half-life [4]: < 0.25 h
- half-life [5]: 257 h

SMILES: CCCN(COP(=O)(O)O)C(=O)c1cn2ncnc(Nc3cc(C(=O)NC4CC4)ccc3C)c2c1C.CCN(C(C)C)C(C)C
- half-life [3]: < 0.25 h
- half-life [4]: < 0.25 h
- half-life [5]: 54 h

SMILES: CCCNC(=O)c1cn2ncnc(Nc3cc(C(=O)NC4CC4)ccc3C)c2c1C [BMS-582949]
- bioavailability [14]: 31%
- AUC at 24 h [15]: 6.7 µM·h
- AUC at 24 h [16]: 7.6 µM·h
- Cmax [17]: 3000 nM
- inhibition in vivo at 3 mg/kg [18]: 35%
- solubility [19]: 3 µg/mL (≈ 7.38 µM)
- Cmax [20]: 800 nM
- Cmax [21]: 1000 nM
- AUC at 24 h [22]: 3 µM·h
- Drug uptake [23]: Active
- F [24]: 4.3%
- AUC at 24 h [25]: 4.2 µM·h
- bioavailability [26]: 16%
- bioavailability [27]: 55%
- Cmax [28]: 4300 nM
- ED50 [29]: 0.88 mg
- AUC at 24 h [30]: 23 µM·h
- solubility [31]: 280 µg/mL (≈ 689 µM)
- inhibition in vivo at 1 mg/kg [32]: 27%
- Drug uptake [33]: Active
- AUC at 24 h [34]: 25.3 µM·h
